For orientation: AUC means concentration integrated over time. A word on the Emax: it is the maximal effect, on the per cent scale that the assay sets.

Each structure is given as a SMILES string. Active and inactive are the calls of the source. The rule behind the calls is not given here.

This note sets out measurements from ChEMBL document CHEMBL4049426, “Identification of the Clinical Candidate (R)-(1-(4-Fluorophenyl)-6-((1-methyl-1H-pyrazol-4-yl)sulfonyl)-4,4a,5,6,7,8-hexahydro-1H-pyrazolo[3,4-g]isoquinolin-4a-yl)(4-(trifluoromethyl)pyridin-2-yl)methanone (CORT125134): A Selective Glucocorticoid Receptor (GR) Antagonist” (J Med Chem, 2017).

Data set [1] is described as follows: AUC in Sprague-Dawley CD-1 rat plasma at 3 mg/kg, po administered as cassette dose via gavage measured up to 24 hrs by LC/MS analysis. It counts as ADME, organism-based. Also on record: time < 24 hr, dose 3 mg/kg, route oral. In short, it runs like this:
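Three male Sprague Dawley CD-1 rats (220-250g) with jugular vein catheters; three test compounds plus a reference dosed together by oral gavage, 3mg/kg each, in DMSO:0.5% methylcellulose 10:90 (0.6mg/mL per compound), 5mL/kg. Plasma sampled pre-dose and at 0.25, 0.5, 1, 2, 4, 6, 8, 24 h; LC/MS.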

Data set [2] is described as follows: AUC in monkey plasma at 20 mg/kg, po measured up to 24 hrs by LC/MS analysis. It counts as ADME, organism-based, Macaca mulatta. Set-up: dose 20 mg/kg, time < 24 hr, route oral. Conditions: rhesus monkey. The gist of the method:
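Monkey i.v./p.o. study: oral 20mg/kg in 10% DMSO, 0.1% Tween 80, 0.5% hydroxypropylmethylcellulose in water; i.v. dose 1mg/kg.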

Data set [3] concerns the target T1, Glucocorticoid receptor (Rattus norvegicus) (UniProt P06536).
T1 sequence (whole entry): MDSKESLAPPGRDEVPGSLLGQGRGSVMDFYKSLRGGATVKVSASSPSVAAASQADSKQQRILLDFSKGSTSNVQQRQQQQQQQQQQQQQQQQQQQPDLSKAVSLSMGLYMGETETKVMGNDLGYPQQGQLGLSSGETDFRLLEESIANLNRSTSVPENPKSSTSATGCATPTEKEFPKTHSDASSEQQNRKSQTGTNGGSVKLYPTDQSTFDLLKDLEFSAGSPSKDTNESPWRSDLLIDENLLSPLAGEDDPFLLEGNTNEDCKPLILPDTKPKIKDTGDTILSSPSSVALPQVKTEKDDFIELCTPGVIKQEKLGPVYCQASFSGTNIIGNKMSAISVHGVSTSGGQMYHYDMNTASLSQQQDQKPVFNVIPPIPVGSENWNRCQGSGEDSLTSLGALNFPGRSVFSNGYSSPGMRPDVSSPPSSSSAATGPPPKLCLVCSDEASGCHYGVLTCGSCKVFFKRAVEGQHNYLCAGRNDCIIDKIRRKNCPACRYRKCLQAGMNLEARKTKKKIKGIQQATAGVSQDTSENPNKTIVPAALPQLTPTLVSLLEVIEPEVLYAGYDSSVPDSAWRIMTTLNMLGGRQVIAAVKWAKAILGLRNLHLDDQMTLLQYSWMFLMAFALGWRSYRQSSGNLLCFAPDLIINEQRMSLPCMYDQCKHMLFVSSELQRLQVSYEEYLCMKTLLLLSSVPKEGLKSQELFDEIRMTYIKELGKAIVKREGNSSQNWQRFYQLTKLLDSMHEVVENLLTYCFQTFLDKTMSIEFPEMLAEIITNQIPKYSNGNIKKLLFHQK
The experiment in a line: Partial agonist activity at rat glucocorticoid receptor in primary hepatocytes assessed as induction of tyrosine amino transferase activity at 10 uM measured after 20 hrs. It counts as cell-based.

The next data set has as its system Rattus norvegicus. The experiment in a line: In vivo antagonist activity at glucocorticoid receptor in Sprague-Dawley rat assessed as reduction in cortisone-induced plasma glucose levels at 7.5 mg/kg, po bid via gavage for 6 days pretreated for 12 hrs followed by cortisone 21-acetate treatment measured 24 hrs after last cortisone 21-acetate treatment. The class given is functional, organism-based. The gist of the method: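 Male Sprague Dawley rats (200-250 g) got vehicle daily for a 3-day baseline, then groups of eight were dosed. Test agent was suspended in DMSO:Tween 80:0.5% HPMC (10:0.1:89.9) and given by oral gavage twice daily for 6 days. Cortisone 21-acetate was given at 30 mg/kg s.c. once daily in 1% methylcellulose. Tail-vein blood was taken 24 h after the last cortisone dose (12 h after the last test dose). Glucose was read with a clinical reagent and insulin by rat ELISA.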

The target in a further data set is T2, Cytochrome P450 1A2 (Homo sapiens, UniProt P05177).
T2 sequence (P05177 whole entry): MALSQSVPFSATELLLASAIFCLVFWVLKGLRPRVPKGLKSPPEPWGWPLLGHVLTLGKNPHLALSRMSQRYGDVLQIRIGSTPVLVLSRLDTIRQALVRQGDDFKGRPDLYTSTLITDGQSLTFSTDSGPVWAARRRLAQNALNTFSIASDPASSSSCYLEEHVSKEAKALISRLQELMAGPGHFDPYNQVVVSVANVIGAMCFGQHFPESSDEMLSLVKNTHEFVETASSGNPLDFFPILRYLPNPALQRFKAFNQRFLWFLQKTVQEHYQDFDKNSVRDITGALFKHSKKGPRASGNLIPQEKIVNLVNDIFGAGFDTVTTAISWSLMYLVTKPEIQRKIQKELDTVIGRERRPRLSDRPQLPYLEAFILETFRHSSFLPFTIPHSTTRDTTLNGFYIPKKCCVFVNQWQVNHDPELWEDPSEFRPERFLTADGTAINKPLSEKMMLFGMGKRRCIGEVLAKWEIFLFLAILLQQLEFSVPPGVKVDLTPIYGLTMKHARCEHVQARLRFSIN
The experiment in a line: Time-dependent inhibition of CYP1A2 (unknown origin). It counts as ADME.

A further data set deals with Cytochrome P450 2C19 (Homo sapiens, UniProt P33261). The experiment in a line: Time-dependent inhibition of CYP2C19 (unknown origin). The class given is ADME.
Sequence of Cytochrome P450 2C19 (P33261 whole entry): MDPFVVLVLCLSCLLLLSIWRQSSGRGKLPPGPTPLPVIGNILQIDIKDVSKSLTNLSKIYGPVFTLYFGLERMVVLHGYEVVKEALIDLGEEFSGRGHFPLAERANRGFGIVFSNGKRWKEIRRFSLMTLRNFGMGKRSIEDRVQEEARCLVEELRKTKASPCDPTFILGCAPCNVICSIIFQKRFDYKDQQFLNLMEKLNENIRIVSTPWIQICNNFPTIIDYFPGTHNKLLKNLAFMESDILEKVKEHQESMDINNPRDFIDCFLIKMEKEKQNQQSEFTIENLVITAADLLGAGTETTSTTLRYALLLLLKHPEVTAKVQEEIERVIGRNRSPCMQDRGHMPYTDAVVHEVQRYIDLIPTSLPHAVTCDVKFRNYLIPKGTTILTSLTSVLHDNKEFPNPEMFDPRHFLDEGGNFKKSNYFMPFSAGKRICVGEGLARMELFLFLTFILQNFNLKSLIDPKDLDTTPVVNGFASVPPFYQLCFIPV
The target of data set [4] is T3, Glucocorticoid receptor (Homo sapiens) (UniProt P04150).
T3 sequence (whole entry): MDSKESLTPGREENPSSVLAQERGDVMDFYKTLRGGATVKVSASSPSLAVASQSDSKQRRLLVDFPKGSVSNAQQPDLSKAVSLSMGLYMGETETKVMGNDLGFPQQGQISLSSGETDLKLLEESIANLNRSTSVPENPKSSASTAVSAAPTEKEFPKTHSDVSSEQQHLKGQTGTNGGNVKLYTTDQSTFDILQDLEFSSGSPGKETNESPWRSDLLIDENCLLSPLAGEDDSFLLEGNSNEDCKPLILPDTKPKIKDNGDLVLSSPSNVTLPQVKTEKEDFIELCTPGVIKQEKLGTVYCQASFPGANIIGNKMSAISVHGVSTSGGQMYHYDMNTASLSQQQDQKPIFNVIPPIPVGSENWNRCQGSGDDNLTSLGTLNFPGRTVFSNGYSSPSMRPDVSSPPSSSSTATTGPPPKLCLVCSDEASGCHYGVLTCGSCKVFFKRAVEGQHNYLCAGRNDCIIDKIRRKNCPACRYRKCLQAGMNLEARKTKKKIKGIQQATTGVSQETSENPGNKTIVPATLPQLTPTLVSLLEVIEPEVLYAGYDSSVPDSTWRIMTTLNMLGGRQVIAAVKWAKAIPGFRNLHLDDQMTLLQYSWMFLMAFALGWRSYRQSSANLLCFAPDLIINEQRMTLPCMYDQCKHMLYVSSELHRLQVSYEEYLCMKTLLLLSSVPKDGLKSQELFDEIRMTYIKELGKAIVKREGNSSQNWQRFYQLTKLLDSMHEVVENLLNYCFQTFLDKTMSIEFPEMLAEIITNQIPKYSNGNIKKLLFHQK
Description: Agonist activity at glucocorticoid receptor in human primary hepatocytes assessed as induction of tyrosine amino transferase activity measured after 20 hrs relative to control. The class given is cell-based.

Turning to `Cn1cc(S(=O)(=O)N2CCC3=Cc4c(cnn4-c4ccc(F)cc4)C[C@]3(C(=O)c3cc(C(F)(F)F)ccn3)C2)cn1` [RELACORILANT], the AUC at 24 h stood at 1220 ng·h/mL in data set [1] and 11700 ng·h/mL in data set [2]. For the same molecule, the result in data set [3] was Active. The inhibition entry with Rattus norvegicus was “Active”. Besides, the TDI result at Cytochrome P450 1A2 and on Cytochrome P450 2C19 was “Not Active” in each case. In data set [4], the Emax stood at 0%.
